Measurements: ChEMBL document CHEMBL1137770, “Biological activity of endomorphin and [Dmt1]endomorphin analogs with six-membered proline surrogates in position 2” (Bioorg Med Chem, 2009)
Active and inactive are the calls of the source. Square brackets hold non-standard residues; d marks the D form. Peptide text beside a SMILES is read from it. Inp = O=C(O)C1CCNCC1

How the values were obtained:
[1] = target: Mu-type opioid receptor (Rattus norvegicus, UniProt P33535); test: Displacement of [3H]DAMGO from mu opioid receptor in Wistar rat brain membrane; assay type: cell membranes
[2] = species: Rattus norvegicus; test: Selectivity ratio of IC50 for delta opioid receptor to IC50 for mu opioid receptor in Wistar rat brain membrane; assay type: cell membranes
Method in brief: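 Wistar rat brain crude membranes incubated 120 min at 25 °C with peptide and 0.5 nM [3H]DAMGO (MOR) or 0.5 nM [3H][Ile5,6]deltorphin-2 (DOR) in 50 mM Tris/HCl pH 7.4 with 5 mM MgCl2, 1 mM EDTA, 100 mM NaCl, bacitracin.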

[3] = Stability in rat brain homogenates assessed as degradation half life; assay type: ADME, tissue-based; settings: brain homogenate
Method in brief: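 Pooled rat brain homogenate (in 50 mM Tris-HCl pH 7.4, 10 mg protein/ml aliquot) incubated with 0.5 mM peptide stock at 37 °C for 0-60 min; stopped on ice with 1 M HCl, centrifuged. Remaining peptide peak area regressed as ln(A/A0) versus time for k; t1/2 = ln2/k. Three experiments in duplicate.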

[4] = target: Delta-type opioid receptor (Rattus norvegicus, UniProt P33533); test: Displacement of [3H][Ile5,6]deltorphin-2 from delta opioid receptor in Wistar rat brain membrane; assay type: cell membranes
[5] = test system: Mus musculus; test: Antinociceptive activity in iv dosed Swiss albino CD1 mouse assessed as inhibition of paw licking by hot plate test; assay type: functional, organism-based
[6] = test system: Mus musculus; test: Antinociceptive activity in icv dosed Swiss albino CD1 mouse assessed as inhibition of rearing by hot plate test in presence of MOR antagonist beta-funaltrexamine; assay type: functional, organism-based
Method in brief: (§1)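 CD1 male mice given peptide i.c.v. in 0.9% NaCl with MOR antagonist β-funaltrexamine (1 µg). Hot plate at 55±0.5 °C, 240 s cut-off; latencies to paw licking, rearing and jumping versus controls. Mean ± SEM of 10 mice per group; two-way ANOVA followed by Student-Newman-Keuls test.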

[7] = test system: Mus musculus; test: Antinociceptive activity in icv dosed Swiss albino CD1 mouse assessed as inhibition of paw licking by hot plate test; assay type: functional, organism-based
Method in brief: (§2)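 Male Swiss albino CD1 mice (20-22 g), peptide given i.c.v. into left ventricle in 0.9% NaCl. Placed on 55±0.5 °C hot plate 5 min post-injection; latency to paw licking (also rearing, jumping) versus saline-injected controls; cut-off 240 s. Dose-response curves; mean ± SEM, 10 mice per group.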

[8] = test system: Mus musculus; test: Antinociceptive activity in Swiss albino CD1 mouse assessed as duration of inhibition of jumping at 0.1 ng, icv by hot plate test; assay type: functional
Method in brief: (§3)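 Male Swiss albino CD1 mice (20-22 g), i.c.v. injection into left ventricle in 0.9% NaCl. Hot plate at 55±0.5 °C; latencies to paw licking, rearing and jumping, cut-off 240 s; saline controls. Time-course readings at 5, 10, 20, 30, 45, 60, 90, 120, 150 and 180 min after dosing; duration of effect recorded.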

[9] = test system: Mus musculus; test: Antinociceptive activity in Swiss albino CD1 mouse assessed as duration of inhibition of rearing at 0.1 ng, icv by hot plate test; assay type: functional; method in brief: as §3
[10] = test system: Mus musculus; test: Antinociceptive activity in icv dosed Swiss albino CD1 mouse assessed as inhibition of paw licking by hot plate test in presence of MOR antagonist beta-funaltrexamine; assay type: functional, organism-based; method in brief: as §1
[11] = target: T1, Mu-type opioid receptor (Homo sapiens, UniProt P35372); test: Binding affinity to recombinant OPRM1 receptor immobilized on biosensor assessed as dissociation rate constant by BIAcore X system
Method in brief: (§4)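 Surface plasmon resonance at 37 °C: recombinant OPRM1 protein immobilised on CM5 chip by amine coupling (10 µg/ml in 10 mM sodium acetate, pH 5.0). Peptides at about 0.4 mM in HBS (10 mM HEPES, 150 mM NaCl, 3 mM EDTA, 0.005% P20, pH 7.4) injected 30 s at 20 µl/min; association/dissociation RU fitted for ka and kd.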

[12] = test system: Mus musculus; test: Antinociceptive activity in icv dosed Swiss albino CD1 mouse assessed as inhibition of jumping by hot plate test in presence of MOR antagonist beta-funaltrexamine; assay type: functional, organism-based; method in brief: as §1
[13] = test system: Mus musculus; test: Antinociceptive activity in Swiss albino CD1 mouse assessed as duration of inhibition of paw licking at 0.1 ng, icv by hot plate test; assay type: functional; method in brief: as §3
[14] = test system: Mus musculus; test: Antinociceptive activity in Swiss albino CD1 mouse assessed as inhibition of paw licking at 3 ng, icv by hot plate test; assay type: functional, organism-based; method in brief: as §2
[15] = target: T1, Mu-type opioid receptor; test: Binding affinity to recombinant OPRM1 receptor immobilized on biosensor assessed as association rate constant by BIAcore X system; method in brief: as §4
[16] = test system: Mus musculus; test: Antinociceptive activity in Swiss albino CD1 mouse assessed as inhibition of paw licking at 100 ng, icv by hot plate test; assay type: functional, organism-based; method in brief: as §2
[17] = test system: Mus musculus; test: Antinociceptive activity in Swiss albino CD1 mouse assessed as duration of inhibition of jumping at 3 ng, icv by hot plate test; assay type: functional; method in brief: as §3
[18] = test system: Mus musculus; test: Antinociceptive activity in Swiss albino CD1 mouse assessed as duration of inhibition of rearing at 3 ng, icv by hot plate test; assay type: functional; method in brief: as §3
[19] = test system: Mus musculus; test: Antinociceptive activity in Swiss albino CD1 mouse assessed as duration of inhibition of paw licking at 3 ng, icv by hot plate test; assay type: functional; method in brief: as §3

T1 sequence (P35372 whole entry): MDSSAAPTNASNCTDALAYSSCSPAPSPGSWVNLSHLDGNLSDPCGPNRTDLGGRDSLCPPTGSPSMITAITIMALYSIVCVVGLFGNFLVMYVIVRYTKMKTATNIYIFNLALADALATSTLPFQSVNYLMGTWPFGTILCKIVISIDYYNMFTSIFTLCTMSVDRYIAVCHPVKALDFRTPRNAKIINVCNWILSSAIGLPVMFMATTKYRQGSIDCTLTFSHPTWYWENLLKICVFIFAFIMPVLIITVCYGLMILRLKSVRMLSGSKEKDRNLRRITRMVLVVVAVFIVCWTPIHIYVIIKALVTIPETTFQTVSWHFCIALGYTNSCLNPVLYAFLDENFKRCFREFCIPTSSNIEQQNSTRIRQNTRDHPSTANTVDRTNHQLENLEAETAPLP
Sequence of Delta-type opioid receptor (P33533 whole entry): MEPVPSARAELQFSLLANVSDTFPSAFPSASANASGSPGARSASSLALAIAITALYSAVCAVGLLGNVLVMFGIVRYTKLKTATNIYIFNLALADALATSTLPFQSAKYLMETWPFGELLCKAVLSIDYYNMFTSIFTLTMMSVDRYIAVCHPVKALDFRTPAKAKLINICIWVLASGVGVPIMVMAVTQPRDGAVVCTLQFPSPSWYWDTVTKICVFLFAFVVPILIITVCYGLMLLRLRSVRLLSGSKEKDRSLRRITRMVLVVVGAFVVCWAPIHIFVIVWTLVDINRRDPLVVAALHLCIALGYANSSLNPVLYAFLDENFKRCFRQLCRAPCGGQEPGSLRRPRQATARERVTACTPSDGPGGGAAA
Sequence of Mu-type opioid receptor (Rattus norvegicus, UniProt P33535) (P33535 whole entry): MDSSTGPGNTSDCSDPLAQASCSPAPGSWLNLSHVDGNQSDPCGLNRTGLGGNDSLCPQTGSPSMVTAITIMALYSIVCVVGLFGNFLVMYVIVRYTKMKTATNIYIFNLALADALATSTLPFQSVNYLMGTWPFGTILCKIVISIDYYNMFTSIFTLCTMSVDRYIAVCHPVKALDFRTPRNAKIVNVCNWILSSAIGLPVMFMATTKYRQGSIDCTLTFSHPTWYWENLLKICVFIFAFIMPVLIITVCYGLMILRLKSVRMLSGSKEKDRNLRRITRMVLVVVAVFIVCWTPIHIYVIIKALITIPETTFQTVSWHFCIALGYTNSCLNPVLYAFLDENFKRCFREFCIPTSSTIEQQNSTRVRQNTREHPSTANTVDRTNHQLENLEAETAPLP

Compound	IC50 [1] [nM]	Ratio IC50 [2]	half-life [3] [min]	IC50 [4] [nM]	also measured
NC(=O)[C@H](Cc1ccccc1)NC(=O)[C@H](Cc1c[nH]c2ccccc12)NC(=O)C1CCN(C(=O)[C@@H](N)Cc2ccc(O)cc2)CC1 (H-Y[Inp]WF-NH2)	401	2.15	78.5	860	
Cc1cc(O)cc(C)c1C[C@H](N)C(=O)N1CCC[C@@H](C(=O)N[C@@H](Cc2ccccc2)C(=O)N[C@@H](Cc2ccccc2)C(N)=O)C1	0.035	> 1000	30.9	407	Activity [5]: inactive; Activity [6]: inactive; Activity [7]: Dose-dependent effect; Activity [8]: >170 min; Activity [9]: >170 min; AC50 [10]: Not Active; Kd [11]: 0.29 s⁻¹; Activity [12]: inactive; Activity [13]: >170 min; Activity [14]: Active; Ka [15]: 515 M⁻¹ s⁻¹
Cc1cc(O)cc(C)c1C[C@H](N)C(=O)N1CCC[C@@H](C(=O)N[C@@H](Cc2c[nH]c3ccccc23)C(=O)N[C@@H](Cc2ccccc2)C(N)=O)C1	0.38	234	35.8	89	
NC(=O)[C@H](Cc1ccccc1)NC(=O)[C@H](Cc1ccccc1)NC(=O)[C@@H]1CCCN1C(=O)[C@@H](N)Cc1ccc(O)cc1 [ENDOMORPHIN 2]			4.8		Activity [16]: Active; Activity [17]: 50 min; Activity [18]: 50 min; Activity [19]: 50 min
NC(=O)[C@H](Cc1ccccc1)NC(=O)[C@H](Cc1ccccc1)NC(=O)[C@@H]1CCCCN1C(=O)[C@@H](N)Cc1ccc(O)cc1	80	> 12.5	6.8	> 1000	
NC(=O)[C@H](Cc1ccccc1)NC(=O)[C@H](Cc1c[nH]c2ccccc12)NC(=O)[C@@H]1CCCN(C(=O)[C@@H](N)Cc2ccc(O)cc2)C1	3.55	> 281	29.6	> 1000	
NC(=O)[C@H](Cc1ccccc1)NC(=O)[C@H](Cc1c[nH]c2ccccc12)NC(=O)[C@@H]1CCCCN1C(=O)[C@@H](N)Cc1ccc(O)cc1	20.4	> 49	9.68	> 1000	
NC(=O)[C@H](Cc1ccccc1)NC(=O)[C@H](Cc1c[nH]c2ccccc12)NC(=O)[C@@H]1CCCN1C(=O)[C@@H](N)Cc1ccc(O)cc1 [ENDOMORPHIN-1]			6.02		
NC(=O)[C@H](Cc1ccccc1)NC(=O)[C@H](Cc1ccccc1)NC(=O)[C@@H]1CCCN(C(=O)[C@@H](N)Cc2ccc(O)cc2)C1	0.04	> 1000	48	> 1000	Activity [16]: Active; Activity [5]: inactive; Activity [6]: inactive; Activity [7]: Dose-dependent effect; Activity [8]: 150 min; Activity [9]: 150 min; AC50 [10]: Not Active; Kd [11]: 0.55 s⁻¹; Activity [12]: inactive; Activity [13]: 150 min; Ka [15]: 570 M⁻¹ s⁻¹
